The results in this text go back to ChEMBL document CHEMBL1150277, “Benzofuran-based hybrid compounds for the inhibition of cholinesterase activity, beta amyloid aggregation, and abeta neurotoxicity” (J Med Chem, 2008).

In one data set the target is Acetylcholinesterase (Homo sapiens, UniProt P22303). The data set is described as follows: Inhibition of human recombinant AchE after 20 mins by Ellman's method. (Ellman's reagent forms a yellow product with free thiols.)
The next data set deals with Cholinesterase (Homo sapiens, UniProt P06276). As to the kind of experiment: Inhibition of human serum BuchE after 20 mins by Ellman's method.
Cholinesterase, sequence (P06276 whole entry): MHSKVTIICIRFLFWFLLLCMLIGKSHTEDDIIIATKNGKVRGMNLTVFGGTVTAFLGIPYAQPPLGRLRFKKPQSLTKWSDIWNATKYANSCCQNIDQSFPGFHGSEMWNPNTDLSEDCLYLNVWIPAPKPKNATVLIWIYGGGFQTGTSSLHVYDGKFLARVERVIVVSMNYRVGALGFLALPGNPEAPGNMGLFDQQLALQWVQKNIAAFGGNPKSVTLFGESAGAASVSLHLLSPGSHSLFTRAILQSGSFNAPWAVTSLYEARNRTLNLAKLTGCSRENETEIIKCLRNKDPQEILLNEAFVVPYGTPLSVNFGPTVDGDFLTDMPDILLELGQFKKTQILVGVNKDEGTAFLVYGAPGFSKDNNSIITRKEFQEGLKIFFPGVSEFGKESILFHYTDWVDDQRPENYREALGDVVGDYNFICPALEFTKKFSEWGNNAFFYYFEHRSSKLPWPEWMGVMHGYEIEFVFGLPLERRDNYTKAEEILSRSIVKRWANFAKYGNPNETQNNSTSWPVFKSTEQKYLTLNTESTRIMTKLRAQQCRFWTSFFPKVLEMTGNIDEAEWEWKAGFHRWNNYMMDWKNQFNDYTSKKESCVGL
A short description of data set [1]: Inhibition of Amyloid beta 25-35 fibril formation. The gist of the method: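 In vitro assay of Aβ25-35 fibril formation read by UV-vis measurements, with electron microscopy also used. IC50 is the inhibitor concentration that lowers fibril formation to 50% of the untreated control value.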
Data set [2] can be described thus: Lipophilicity, log P of the compound. The class given is physicochemical. The settings on record: octanol/water.
Data set [3] concerns SH-SY5Y. As to the kind of experiment: Neuroprotective effect against Amyloid beta 25-35-induced neurotoxicity in human SH-SY5Y cells assessed as neuronal viability at 10 to 30 uM after 3 hrs by MTT assay. It is filed as functional. The gist of the method: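 SH-SY5Y cells were exposed 3 h to 10 µM Aβ25-35 peptide, with or without varied compound concentrations. Viability was measured by MTT and expressed as percentage of control cells, as mean ± SD of three independent experiments. Comparison was against the untreated sample by ANOVA with Dunnett post hoc test.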
(In general: Tetrazolium dyes change colour on reduction, which living cells bring about.)

Data set [4] has as its system SH-SY5Y. The data set is described as follows: Neuroprotective effect against Amyloid beta 25-35-induced neurotoxicity in human SH-SY5Y cells assessed as neuronal viability after 3 hrs by MTT assay. The class given is functional, cell-based. An outline of the steps: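 Human neuronal-like SH-SY5Y cells were incubated 3 h with 10 µM Aβ25-35 peptide, with or without compound at 1-30 µM. Viability was read by colorimetric MTT assay. IC50 is the concentration giving 50% inhibition of peptide toxicity, as mean ± SD of at least two independent experiments.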

Broadly, the IC50 is the midpoint of a concentration-inhibition curve. As a reminder, the logP is the decadic logarithm of the partition coefficient of the neutral form, usually between octanol and water.

Molecules are shown by their SMILES.

Acetylcholinesterase, sequence (P22303 whole entry): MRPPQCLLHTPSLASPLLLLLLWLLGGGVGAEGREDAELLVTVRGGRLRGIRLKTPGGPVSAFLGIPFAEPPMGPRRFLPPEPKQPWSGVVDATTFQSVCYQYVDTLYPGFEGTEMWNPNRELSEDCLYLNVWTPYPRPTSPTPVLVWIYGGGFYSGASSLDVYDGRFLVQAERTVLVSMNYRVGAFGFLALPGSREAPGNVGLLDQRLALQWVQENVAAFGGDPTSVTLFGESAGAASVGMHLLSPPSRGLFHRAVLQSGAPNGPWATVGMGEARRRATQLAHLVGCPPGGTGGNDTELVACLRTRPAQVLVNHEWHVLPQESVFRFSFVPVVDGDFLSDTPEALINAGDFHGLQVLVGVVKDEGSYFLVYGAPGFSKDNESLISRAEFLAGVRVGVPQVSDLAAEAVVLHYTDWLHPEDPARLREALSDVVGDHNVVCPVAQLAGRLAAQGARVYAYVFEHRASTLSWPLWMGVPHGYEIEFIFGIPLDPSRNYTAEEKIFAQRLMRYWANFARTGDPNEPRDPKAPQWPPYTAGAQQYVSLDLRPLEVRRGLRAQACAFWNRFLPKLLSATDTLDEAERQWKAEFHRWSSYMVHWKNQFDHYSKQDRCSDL

As to `COc1ccc(C(=O)c2c(-c3ccc(OCCCCCCCN(C)Cc4ccccc4)cc3)oc3ccccc23)cc1`, the IC50 on Acetylcholinesterase was found to be 281 µM; at Cholinesterase, 89.1 µM.
As to `COc1cccc(C(=O)c2c(-c3ccc(OCCCCCCCN(C)Cc4ccccc4)cc3)oc3ccccc23)c1`, the IC50 on Acetylcholinesterase was 127 µM; against Cholinesterase it was 21.7 µM.
For `Cc1ccc(C(=O)c2c(-c3ccc(OCCCCCCCN(C)Cc4ccccc4)cc3)oc3ccccc23)cc1`, the IC50 was determined as 13 µM in data set [1], 10.5 µM at Acetylcholinesterase and 1.82 µM against Cholinesterase.
`CN(CCCCCCCOc1ccc(-c2cc3ccccc3o2)cc1)Cc1ccccc1`: the values for the IC50 (in data set [1]; at Acetylcholinesterase; against Cholinesterase) were 7 µM, 32.6 µM and 0.28 µM, respectively. The same compound came in with a logP in data set [2] of 6.8.
For `COc1ccc(C(=O)c2c(-c3ccc(OCCCCCCCN(C)Cc4ccccc4)cc3)oc3ccccc23)cc1OC`, the IC50 at Acetylcholinesterase was 177 µM; at Cholinesterase, 74.1 µM.
`Cc1cccc(C(=O)c2c(-c3ccc(OCCCCCCCN(C)Cc4ccccc4)cc3)oc3ccccc23)c1`: the values for the IC50 at Acetylcholinesterase and against Cholinesterase were 127 µM and 40.9 µM, respectively.
Regarding `CN(CCCCCCCOc1ccc(-c2oc3ccccc3c2C(=O)c2ccccc2)cc1)Cc1ccccc1`, in the data set with SH-SY5Y [3], the Activity amounted to 63%. For the same compound, the IC50 amounted to 5.6 µM with SH-SY5Y [4], 12.5 µM in data set [1], 40.7 µM at Acetylcholinesterase and 38.1 µM against Cholinesterase. In addition, the logP in data set [2] was 8.
For the compound `CC(=O)c1c(-c2ccc(OCCCCCCCN(C)Cc3ccccc3)cc2)oc2ccccc12`, the IC50 was 17.4 µM at Acetylcholinesterase and 1.83 µM on Cholinesterase.
For the compound `COc1cc(/C=C/C(=O)CC(=O)/C=C/c2ccc(O)c(OC)c2)ccc1O` [CURCUMIN], half-maximal inhibition in data set [1] (IC50) was put at 10 µM.
